Results taken from article PMC12102734 (Protein Science : A Publication of the Protein Society, 2025).
One block for each compound: values may come before it. mca = not defined here

Tests used:
[1] = target: T1, Sm20S β1 subunit (Schistosoma mansoni, UniProt G4V926); experiment: Concentration-response assay, purified Sm20S, Z-LLE-amc substrate; assay type: biochemical
T1 sequence (G4V926 1-225): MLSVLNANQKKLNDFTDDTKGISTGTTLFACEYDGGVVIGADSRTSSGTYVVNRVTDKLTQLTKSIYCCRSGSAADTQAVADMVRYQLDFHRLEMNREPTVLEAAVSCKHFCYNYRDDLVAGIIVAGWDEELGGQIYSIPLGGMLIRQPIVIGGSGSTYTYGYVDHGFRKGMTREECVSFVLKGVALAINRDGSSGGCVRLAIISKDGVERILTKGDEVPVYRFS
In short: (§1)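 Sm20S purified from adult worm homogenate by 30%/60% ammonium sulfate precipitation, gel filtration and DEAE anion exchange. Test compound was 3-fold serially diluted in DMSO, then diluted 250-fold into 20 mM Tris-HCl pH 7.5, 0.02% SDS with 20 nM enzyme. After 15 min preincubation, an equal volume of 20 μM substrate was added: Z-LLE-amc (β1), Boc-LRR-amc (β2) or Suc-LLVY-amc (β5). Read at RT for 2 h every 2 min. Max velocity over eight reads, normalized to 0.1% DMSO control, four-parameter logistic fit.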

[2] = target: T2, Sm20S β2 subunit (Schistosoma mansoni, UniProt G4VSW3); experiment: Concentration-response assay, purified Sm20S, Boc-LRR-amc substrate; assay type: biochemical; details: for inhibition at 0.5 µM: 2 h, read-out: reduction of β2 activity (Boc-LRR-amc)
T2 sequence (G4VSW3 39-281): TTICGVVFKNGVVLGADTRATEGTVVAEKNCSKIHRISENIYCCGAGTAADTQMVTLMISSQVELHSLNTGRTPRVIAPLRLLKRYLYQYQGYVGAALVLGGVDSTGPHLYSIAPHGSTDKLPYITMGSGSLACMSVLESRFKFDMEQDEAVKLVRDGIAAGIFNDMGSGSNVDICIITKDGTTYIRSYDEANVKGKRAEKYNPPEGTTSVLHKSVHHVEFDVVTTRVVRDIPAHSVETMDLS
In short: as §1

[3] = target: T3, Sm20S β5 subunit (Schistosoma mansoni, UniProt A0A5K4F079); experiment: Concentration-response assay, purified Sm20S, Suc-LLVY-amc substrate; assay type: biochemical; details: 500 nM inhibitor
T3 sequence (A0A5K4F079 63-264): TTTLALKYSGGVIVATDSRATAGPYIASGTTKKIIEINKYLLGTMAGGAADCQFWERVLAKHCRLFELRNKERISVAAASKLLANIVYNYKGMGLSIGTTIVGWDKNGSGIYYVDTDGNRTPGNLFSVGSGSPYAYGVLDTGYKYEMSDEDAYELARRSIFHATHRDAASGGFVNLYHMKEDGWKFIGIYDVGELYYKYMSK
In short: as §1

[4] = target: T1, Sm20S β1 subunit; experiment: Inhibition of single-step enriched Sm20S, mca-VDQMDGW-K; assay type: biochemical
In short: (§2)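 Single-step enriched Sm20S: S. mansoni extract precipitated with ammonium sulfate (30% then 60% saturation, 60 min each on ice), resuspended in 100 mM Tris-HCl pH 7.5, 100 μM E-64, and concentrated on a 100 kDa filter. Assay buffer contained pepstatin, E-64 and AEBSF. Extract was incubated with test compound 1 h at RT, and cleavage of internally quenched mca/K(dnp) substrates was read at 24°C (ex/em 320/400 nm). Technical triplicates, curve fitting.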

[5] = tested on: 20S proteasome β2 subunit (single-step enriched extracts); experiment: Proteasome inhibition in three Schistosoma species, β2 substrate mca-FnKRR-K; assay type: biochemical, S. mansoni, S. haematobium, S. japonicum; details: extracts pre-incubated 1 h with 500 nM inhibitor
In short: (§3)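 Extracts of S. mansoni, S. haematobium and S. japonicum adults were enriched by 30%/60% ammonium sulfate precipitation. Extracts (S. haematobium 0.625 μg/μL; others 1.25 μg/μL) were preincubated 1 h with 500 nM test compound (one also at 250 nM) or 0.125% DMSO. An equal volume of substrate was then added: 20 μM β1 or β2 mca/K(dnp) substrate, or 40 μM β5 Ac-FNKL-amc. Read at 24°C, triplicate wells.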

[6] = tested on: 20S proteasome β5 subunit (single-step enriched extracts); experiment: Proteasome inhibition in three Schistosoma species, β5 substrate Ac-FNKL-amc; assay type: biochemical, S. mansoni, S. haematobium, S. japonicum; details: for inhibition of β5 activity, three Schistosoma species: extracts pre-incubated 1 h with 500 nM inhibitor; for reduction of β5 activity, across three Schistosoma species: 250 nM inhibitor
In short: as §3

[7] = tested on: Sm20S; assay type: biochemical, Schistosoma mansoni; details: purified Sm20S
In short: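 Purified Sm20S at 10 nM was given 2-fold serial dilutions of each substrate and fluorescence was read at 24°C. Ex/em was 360/460 nm for amc and 320/400 nm for mca substrates. Ranges were 2–500 μM for the β1 pair and 6.25–500 μM for the β2 pair. Relative activity was normalized to the rate at 500 μM (β1 pair), 500 μM Boc-LRR-amc vs 31.25 μM mca-FnKRR-K(dnp) (β2), and 100 μM (β5 pair). Technical triplicates.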

[8] = target: T2, Sm20S β2 subunit; experiment: Inhibition of single-step enriched Sm20S, mca-FnKRR-K; assay type: biochemical
In short: as §2

[9] = tested on: 20S proteasome β1 subunit (single-step enriched extracts); experiment: Proteasome inhibition in three Schistosoma species, β1 substrate mca-VDQMDGW-K; assay type: biochemical, S. mansoni, S. haematobium, S. japonicum
In short: as §3

[10] = target: T1, Sm20S β1 subunit; experiment: Inhibition of purified Sm20S, caspase-3 substrate mca-VDQMDGW-K; assay type: biochemical; details: 100 nM inhibitor, 10 μM substrate

inhibition of β1 activity with old substrate Z-LLE-amc ([1]; 10 μM inhibitor): fully inhibited
inhibition at 0.5 µM ([1]; 2 h, read-out: reduction of β1 activity (Z-LLE-amc)): ~40%
inhibition at 0.5 µM [2]: ~40%
inhibition of β5 activity (Suc-LLVY-amc) [3]: strongly inhibited
inhibition of β1 activity with new substrate mca-VDQMDGW-K(dnp) ([4]; 10 μM inhibitor, single-step enriched Sm20S): only partially inhibitory
inhibition at 5 µM ([4]; read-out: inhibition of β1 subunit): 15%
Compound: CC(C)C[C@H](NC(=O)[C@H](CCc1ccccc1)NC(=O)CN1CCOCC1)C(=O)N[C@@H](Cc1ccccc1)C(=O)N[C@@H](CC(C)C)C(=O)[C@@]1(C)CO1 [CFZ, carfilzomib]
inhibition of β2 activity, three Schistosoma species [5]: inhibited β5 and β2 more than β1
inhibition of β5 activity, three Schistosoma species [6]: inhibited β5 and β2 more than β1

Compound: Ac‐FNKL‐amc
cleavage rate relative to Suc-LLVY-amc ([7]; both substrates at 25 μM, β5): ~ 4 fold
substrate concentration at which cleavage is maximal ([7]; β5 substrate): 25 µM

Compound: Boc‐LRR‐amc
cleavage by Sm20S over substrate concentration range ([7]; 6.25-500 μM substrate, β2): steadily increased across the entire concentration range

reduction of β1 activity (Z-LLE-amc) ([1]; 500 nM inhibitor, purified Sm20S): strongly inhibited
inhibition of β2 activity with old substrate Boc-LRR-amc ([2]; 10 μM inhibitor): completely inhibited
inhibition at 0.5 µM [2]: ~35%
inhibition of β5 activity (Suc-LLVY-amc) [3]: strongly inhibited
inhibition of β2 activity with new substrate mca-FnKRR-K(dnp) ([8]; 10 μM inhibitor): did not inhibit
reduction of β2 activity ([8]; up to 5 μM inhibitor): No reduction
inhibition of mca-VDQMD*GW-K(dnp) hydrolysis by Sm20S [10]: inhibited
Compound: CC(C)C[C@H](NC(=O)[C@H](Cc1ccccc1)NC(=O)c1cnccn1)B(O)O [BTZ, bortezomib]
inhibition of β1 activity, three Schistosoma species ([9]; extracts pre-incubated 1 h with 500 nM inhibitor): preferentially inhibited
inhibition of β5 activity, three Schistosoma species [6]: preferentially inhibited

Compound: C[C@@]12OC(=O)[C@]1([C@@H](O)[C@@H]1C=CCCC1)NC(=O)[C@@H]2CCCl [MZB, marizomib]
reduction of β5 activity, across three Schistosoma species [6]: complete inactivation

Compound: CCCCCC(=O)N[C@@H](Cc1c[nH]c2ccccc12)C(=O)N[C@@H](Cc1c[nH]c2ccccc12)C(=O)N[C@@H](Cc1ccccc1)C(=O)[C@@]1(C)CO1 [CP‐17]
reduction in β1 activity, across three Schistosoma species ([9]; 250 nM inhibitor): little inhibition
reduction of β5 activity, across three Schistosoma species [6]: > 90%

Compound: mca‐VDQMDGW‐K(dnp)‐NH2 (mca-VDQMDGW-{K(dnp)-NH2}; reading uncertain; also: printed as mca‐VDQMDGW‐K(dnp)‐NH2)
cleavage efficiency relative to LLE-amc ([7]; between 16 and 250 μM substrate, β1): ~ 2 fold
